Seven compounds from ChEMBL document CHEMBL3272226, “Synthesis and dopaminergic activity of (+/-)-, (+)-, and (-)-2-dipropylamino-5-hydroxy-1,2,3,4-tetrahydronaphthalene” (1976) can be followed below.

SMILES strings stand for the structures. Calls of active or inactive are those of the source. The rule behind the calls is not given here.

Experiment [1] has as its system Canis familiaris. Briefly: Dopaminergic activity in dog assessed as induction of emesis administered intramuscularly measured up to 20 hrs. The format is functional, Canis lupus familiaris. The note with it: for minimal effective dose: Canis lupus familiaris, im, 20 h, read-out: MED. The essentials:
(§1)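 Dogs, three to five per dose, given im injection of test solutions (HCl or HI salts dissolved in saline, doses as free base); minimum emetic dose determined.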

For experiment [2], the system named is Rattus norvegicus. Briefly: Dopaminergic activity in sc dosed Sprague-Dawley rat assessed as induction of stereotyped behavior administered for 30 to 50 mins. The format is functional. The note with it: for minimal effective dose: Rattus norvegicus, Sprague-Dawley, sc, read-out: MED. In short, it runs like this: (§2)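 Sprague-Dawley male rats, three per dose, dosed sc with HCl or HI salts in saline (doses as free base); minimum dose inducing stereotyped behavior lasting 30-50 min determined.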

Experiment [3] deals with Canis familiaris. Kind of experiment: Dopaminergic activity in (+)-6-(dipropylamino)-5,6,7,8-tetrahydronaphthalen-1-ol-pretreated dog assessed as induction of emesis administered intramuscularly measured up to 20 hrs. The class given is functional, organism-based. The note with it: Canis lupus familiaris. In short, it runs like this: as §1
For experiment [4], the system named is Rattus norvegicus. Kind of experiment: Dopaminergic activity in (+)-6-(dipropylamino)-5,6,7,8-tetrahydronaphthalen-1-ol-pretreated sc dosed Sprague-Dawley rat assessed as induction of stereotyped behavior administered for 30 to 50 mins. The class given is functional, organism-based. The essentials:
as §2

Turning to `CCCN(CCC)C1CCc2c(O)cccc2C1` (racemic) [5-OH-DPAT], the MED is 0.004 mg/kg with Canis familiaris [1] and 0.09 mg/kg in the experiment on Rattus norvegicus [2].
In the case of `CN1CCc2cccc3c2[C@H]1Cc1ccc(O)c(O)c1-3`, the result with Canis familiaris [3] and in the experiment on Rattus norvegicus [4] was Active.
In the case of `CCCN(CCC)C1CCc2c(O)cccc2C1` (single isomer, unassigned; (-)) [5-OH-DPAT], the results for the MED with Canis familiaris [1] and in the experiment with Rattus norvegicus [2] were 0.002 mg/kg and 0.05 mg/kg, respectively.
Take `CCCN(CCC)C1CCc2c(O)cccc2C1` (single isomer, unassigned; (-)): the outcome with Canis familiaris [3] and in the experiment with Rattus norvegicus [4] was Active.
In the case of `CCCN(CCC)C1CCc2ccc(O)cc2C1` (racemic), the minimal effective dose in the experiment with Canis familiaris [1] was 0.013 mg/kg; with Rattus norvegicus [2], 23 mg/kg.
For `CCCN(CCC)C1CCc2c(O)cccc2C1` (single isomer, unassigned; (+)) [5-OH-DPAT], the figures for the MED in the experiment with Canis familiaris [1] and in the experiment on Rattus norvegicus [2] were over 0.08 mg/kg and over 1.8 mg/kg, respectively.
Take `CCCN(CCC)C1CCc2cc(O)ccc2C1` (racemic): the minimal effective dose was determined as 0.036 mg/kg with Canis familiaris [1] and 13 mg/kg in the experiment with Rattus norvegicus [2].
